Series [1] deals with Cryptococcus neoformans. In words: Antifungal activity against Cryptococcus neoformans ATCC 90113 after 70 to 74 hrs by alamar blue dye based CLSI method. The format is functional. (In general: Alamar Blue is a resazurin reagent that responds to reducing activity.)
The test system of series [2] is Cryptococcus neoformans. In words: Antifungal activity against Cryptococcus neoformans ATCC 350 after 70 to 74 hrs by alamar blue dye based CLSI method. The format is functional.
The subject of series [3] is Cryptococcus neoformans. Description: Fungicidal activity against Cryptococcus neoformans ATCC 350 at 0.89 ug/ml after 4 hrs by time kill assay. Type of series: functional.
Series [4] concerns SK-OV-3. Description: Cytotoxicity against human SKOV3 cells assessed as reduction in cell viability after 48 hrs by neutral red uptake assay. The format is cell-based. The note with it: sk-ov-3, 48 h. The method in brief: (§1)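 Cells seeded at 25 000 per well and grown 24 h to confluence, then exposed to peptides up to 10 μg/mL for 48 h; viability by modified neutral red uptake; doxorubicin positive control, DMSO negative control.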

For series [5], the system named is SK-MEL. In words: Cytotoxicity against human SK-MEL cells assessed as reduction in cell viability after 48 hrs by neutral red uptake assay. The format is cell-based. The method, boiled down: as §1
Series [6] has as its system BT-549. Description: Cytotoxicity against human BT549 cells assessed as reduction in cell viability after 48 hrs by neutral red uptake assay. Type of series: cell-based. Conditions: bt-549, 48 h. The method in brief: as §1
The test system of series [7] is LLC-PK1. Description: Cytotoxicity against pig LLC-PK1 cells assessed as reduction in cell viability after 48 hrs by neutral red uptake assay. Type of series: cell-based, Sus scrofa. Conditions: llc-pk1, 48 h. The method in brief: as §1
Series [8] deals with Vero. Description: Cytotoxicity against African green monkey Vero cells assessed as reduction in cell viability after 48 hrs by neutral red uptake assay. Conditions: chlorocebus sabaeus. The format is cell-based. The method in brief:
as §1

A short description of series [9]: Selectivity index, ratio of cytotoxicity against human SKOV3 cells to IC50 for Cryptococcus neoformans ATCC 90113. The format is toxicity, cell-based. The note with it: read-out: Selectivity Index.
The nature of series [10]: Selectivity index, ratio of cytotoxicity against human SK-MEL cells to IC50 for Cryptococcus neoformans ATCC 90113. Type of series: toxicity, cell-based. Conditions: read-out: Selectivity Index.
Series [11] in a line: Selectivity index, ratio of cytotoxicity against human BT549 cells to IC50 for Cryptococcus neoformans ATCC 90113. The note with it: read-out: Selectivity Index. The format is toxicity, cell-based.
Series [12] in a line: Selectivity index, ratio of cytotoxicity against pig LLC-PK1 cells to IC50 for Cryptococcus neoformans ATCC 90113. Type of series: toxicity, cell-based. The note with it: read-out: Selectivity Index.
Series [13] in a line: Selectivity index, ratio of cytotoxicity against African green monkey VERO cells to IC50 for Cryptococcus neoformans ATCC 90113. The format is toxicity, cell-based. Conditions: read-out: Selectivity Index.
Series [14] has as its system Staphylococcus aureus. In words: Antibacterial activity against Staphylococcus aureus ATCC 29213 after […] hrs by alamar blue dye based CLSI method. Type of series: functional.
For series [15], the system named is Staphylococcus aureus. In words: Antibacterial activity against methicillin-resistant Staphylococcus aureus ATCC 33591 after 16 to 20 hrs by alamar blue dye based CLSI method. Type of series: functional.
Series [16] in a line: Selectivity index, ratio of cytotoxicity against human SKOV3 cells to IC50 for Staphylococcus aureus ATCC 29213. The format is toxicity, cell-based. The note with it: read-out: Selectivity Index. The method in brief:
(§2)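 Selectivity index is the ratio CTX/IC50. For CTX, cells were seeded at 25 000 per well and grown 24 h, then exposed to peptide up to 10 μg/mL for 48 h, with viability by neutral red uptake. […] The inoculum was 5 × 10^5 CFU/mL, with OD530 read before and after incubation.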

Series [17] in a line: Selectivity index, ratio of cytotoxicity against human SK-MEL cells to IC50 for Staphylococcus aureus ATCC 29213. Type of series: toxicity, cell-based. Conditions: read-out: Selectivity Index. The method in brief: as §2
A short description of series [18]: Selectivity index, ratio of cytotoxicity against human BT549 cells to IC50 for Staphylococcus aureus ATCC 29213. Type of series: toxicity, cell-based. Conditions: read-out: Selectivity Index. The method in brief:
as §2

Series [19] in a line: Selectivity index, ratio of cytotoxicity against pig LLC-PK1 cells to IC50 for Staphylococcus aureus ATCC 29213. Type of series: toxicity, cell-based. Conditions: read-out: Selectivity Index. The method in brief: as §2
Series [20] can be described thus: Selectivity index, ratio of cytotoxicity against African green monkey VERO cells to IC50 for Staphylococcus aureus ATCC 29213. Type of series: toxicity, cell-based. Conditions: read-out: Selectivity Index. The method in brief: as §2
Series [21] in a line: Selectivity index, ratio of cytotoxicity against human SKOV3 cells to IC50 for methicillin-resistant Staphylococcus aureus ATCC 33591. Type of series: toxicity, cell-based. The note with it: read-out: Selectivity Index. The method in brief: (§3)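 Selectivity index is the ratio CTX/IC50. For CTX, cells were seeded at 25 000 per well and grown 24 h, then given peptide up to 10 μg/mL for 48 h, with neutral red uptake read-out. […] OD530 was read before and after 16−20 h at 35 °C.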

Series [22] is described as follows: Selectivity index, ratio of cytotoxicity against human SK-MEL cells to IC50 for methicillin-resistant Staphylococcus aureus ATCC 33591. The format is toxicity, cell-based. Conditions: read-out: Selectivity Index. The method in brief: as §3
Series [23] in a line: Selectivity index, ratio of cytotoxicity against human BT549 cells to IC50 for methicillin-resistant Staphylococcus aureus ATCC 33591. Type of series: toxicity, cell-based. Conditions: read-out: Selectivity Index. The method in brief: as §3
Series [24] can be described thus: Selectivity index, ratio of cytotoxicity against pig LLC-PK1 cells to IC50 for methicillin-resistant Staphylococcus aureus ATCC 33591. The note with it: read-out: Selectivity Index. The format is toxicity, cell-based. The method, boiled down:
as §3

Series [25] is described as follows: Selectivity index, ratio of cytotoxicity against African green monkey VERO cells to IC50 for methicillin-resistant Staphylococcus aureus ATCC 33591. Type of series: toxicity, cell-based. The note with it: read-out: Selectivity Index. The method, boiled down: as §3
In series [26] the test system is Escherichia coli. Description: Antibacterial activity against Escherichia coli ATCC 35218 after 16 to 20 hrs by alamar blue dye based CLSI method. The format is functional.
Series [27] relates to Candida. In words: Antifungal activity against Candida. The format is functional.
Series [28] has as its system Aspergillus. In words: Antifungal activity against Aspergillus. The format is functional.

Molecules are shown by their SMILES. Values after ≈ are worked out from the molar mass of the structure shown. Active and inactive are the calls of the source.

As to `C[C@@H]1[C@H](O)[C@@H](C)/C=C/C=C/C=C/C=C/C=C/C=C/C=C/[C@H](O[C@@H]2O[C@H](C)[C@@H](O)[C@H](N)[C@@H]2O)C[C@@H]2O[C@](O)(C[C@@H](O)C[C@@H](O)[C@H](O)CC[C@@H](O)C[C@@H](O)CC(=O)O[C@H]1C)C[C@H](O)[C@H]2C(=O)O` [AMPHOTERICIN B], in [1], the MFC (commonly the smallest concentration meeting the test's criterion for killing the fungus) is 1.25 µg/mL (≈ 1.35 µM) and it took 1.25 µg/mL (≈ 1.35 µM) to inhibit growth (MIC). Also, in series [2], it took 0.89 µg/mL (≈ 0.963 µM) to inhibit growth (MIC). Also, in series [3], the result was Active.
Regarding `OC(Cn1cncn1)(Cn1cncn1)c1ccc(F)cc1F` [FLUCONAZOLE], 9.57 µg/mL (≈ 31.2 µM) was the least that counted as inhibitory in series [2] (MIC).
Regarding `COC(=O)[C@H](Cc1c[nH]c(-c2ccc(C(C)(C)C)cc2)n1)NC(=O)[C@H](Cc1c[nH]c2ccccc12)NC(=O)[C@@H](N)Cc1c[nH]c(-c2ccc(C(C)(C)C)cc2)n1`, the results for the IC50 in series [1], in series [14] and in series [15] were 0.83 µg/mL (≈ 1.1 µM), 4.33 µg/mL (≈ 5.72 µM) and 6.71 µg/mL (≈ 8.86 µM), respectively. In series [1], this molecule showed an MFC of 1.25 µg/mL (≈ 1.65 µM). In addition, the MIC (as a rule, the least concentration at which growth counts as inhibited) was 1.25 µg/mL (≈ 1.65 µM) in series [1], 10 µg/mL (≈ 13.2 µM) in series [14] and > 20 µg/mL in [15]. In addition, the Activity in series [4], in series [5], in series [6], in series [7] and in series [8] was > 10 µg/mL each time. Besides, the selectivity ratio in series [9] was > 12; in [10] it was > 12; in [11] it was > 12; in series [12], > 12; in series [13], > 12; in [16], > 2.3. The selectivity ratio in [17] is > 2.3; in series [18] it was > 2.3; in [19] it was > 2.3; in series [20], > 2.3; in series [21], > 1.49; in [22], > 1.49. The selectivity ratio in series [23], in series [24] and in [25] was > 1.49 each time. Moreover, the MBC in [14] and in series [15] was > 20 µg/mL each time. For the same molecule, the result in series [26], in [27] and in [28] was inactive.

For the origin of these results see ChEMBL document CHEMBL4011658 (J Med Chem, 2017).
